ChEMBL document CHEMBL2311289, “Novel 2-aminooctahydrocyclopentalene-3a-carboxamides as potent CCR2 antagonists” (Bioorg Med Chem Lett, 2013)

Experiments:
[1] = biological target: Voltage-gated inwardly rectifying potassium channel KCNH2 (Homo sapiens, UniProt Q12809); assay: Binding affinity to human ERG
[2] = biological target: C-C chemokine receptor type 2 (Homo sapiens, UniProt P41597); assay: Binding affinity to human CCR2
[3] = tested on: Mus musculus; assay: Antiinflammatory activity in thioglycollate-induced mouse peritonitis model expressing human CCR2 assessed as inhibition of macrophage infiltration at 1 mg/kg, po bid relative to control; assay type: functional
Outline: (§1)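 Acute inflammation model: peritonitis was induced with thioglycollate in mCCR2 knock-out/hCCR2 knock-in mice. Compound was given orally, and infiltration of macrophages into the peritoneum was measured.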

[4] = biological target: Cytochrome P450 2C9 (Homo sapiens, UniProt P11712); assay: Inhibition of human CYP2C9; assay type: ADME
[5] = AUC in dog at 10 mg/kg, po; assay type: ADME, organism-based, Canis lupus familiaris; set-up: dose 10 mg/kg, route oral; details: plasma
Outline: (§2)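 Dog pharmacokinetics: oral dosing at 10 mpk in 0.5% methocel and intravenous dosing at 2 mpk in 20% HPbCD. Readouts were systemic clearance, Vdss, oral t1/2 and oral AUC.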

[6] = biological target: Cytochrome P450 2C19 (Homo sapiens, UniProt P33261); assay: Inhibition of human CYP2C19; assay type: ADME
[7] = biological target: T1, Cytochrome P450 1A2 (Homo sapiens, UniProt P05177); assay: Inhibition of human CYP1A2; assay type: ADME
T1 sequence (P05177 whole entry): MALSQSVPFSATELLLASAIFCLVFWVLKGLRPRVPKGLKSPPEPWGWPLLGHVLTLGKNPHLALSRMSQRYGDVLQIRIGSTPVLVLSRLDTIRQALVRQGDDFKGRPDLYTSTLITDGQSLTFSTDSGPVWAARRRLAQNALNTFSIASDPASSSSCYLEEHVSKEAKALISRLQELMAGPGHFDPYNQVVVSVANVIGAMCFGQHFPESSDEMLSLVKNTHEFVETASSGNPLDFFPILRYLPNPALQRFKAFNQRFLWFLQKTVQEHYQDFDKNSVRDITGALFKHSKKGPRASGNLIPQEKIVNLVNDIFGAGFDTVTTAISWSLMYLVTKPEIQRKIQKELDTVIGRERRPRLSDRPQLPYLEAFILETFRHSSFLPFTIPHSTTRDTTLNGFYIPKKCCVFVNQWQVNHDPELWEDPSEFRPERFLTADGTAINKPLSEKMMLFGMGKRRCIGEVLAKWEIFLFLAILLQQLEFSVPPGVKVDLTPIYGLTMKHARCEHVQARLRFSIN

[8] = biological target: Cytochrome P450 2D6 (Homo sapiens, UniProt P10635); assay: Inhibition of human CYP2D6; assay type: ADME
[9] = Volume of distribution at steady state in dog at 10 mg/kg, po and 2 mg/kg iv; assay type: ADME, organism-based, Canis lupus familiaris; details: in vivo, read-out: Vdss; outline: as §2
[10] = tested on: Mus musculus; assay: Antiinflammatory activity in thioglycollate-induced mouse peritonitis model expressing human CCR2 assessed as inhibition of macrophage infiltration at 3 mg/kg, po bid relative to control; assay type: functional; outline: as §1
[11] = Clearance in dog at 10 mg/kg, po and 2 mg/kg iv; assay type: ADME, organism-based, Canis lupus familiaris; details: in vivo; outline: as §2
[12] = tested on: Mus musculus; assay: Antiinflammatory activity in thioglycollate-induced mouse peritonitis model expressing human CCR2 assessed as inhibition of macrophage infiltration at 0.3 mg/kg, po bid relative to control; assay type: functional; outline: as §1
[13] = tested on: Mus musculus; assay: Antiinflammatory activity in thioglycollate-induced mouse peritonitis model expressing human CCR2 assessed as inhibition of macrophage infiltration at 10 mg/kg, po bid relative to control; assay type: functional; outline: as §1
[14] = tested on: Mus musculus; assay: Antiinflammatory activity in thioglycollate-induced mouse peritonitis model expressing human CCR2 assessed as inhibition of macrophage infiltration administered as po bid; assay type: functional; outline: as §1
[15] = Oral bioavailability in dog at 10 mg/kg; assay type: ADME, organism-based, Canis lupus familiaris; details: in vivo
[16] = biological target: Cytochrome P450 3A4 (Homo sapiens, UniProt P08684); assay: Inhibition of human CYP3A4; assay type: ADME
[17] = Half life in dog at 10 mg/kg, po; assay type: ADME, organism-based, Canis lupus familiaris; set-up: dose 10 mg/kg, route oral; details: in vivo; outline: as §2

Sequence of Voltage-gated inwardly rectifying potassium channel KCNH2 (Q12809 whole entry): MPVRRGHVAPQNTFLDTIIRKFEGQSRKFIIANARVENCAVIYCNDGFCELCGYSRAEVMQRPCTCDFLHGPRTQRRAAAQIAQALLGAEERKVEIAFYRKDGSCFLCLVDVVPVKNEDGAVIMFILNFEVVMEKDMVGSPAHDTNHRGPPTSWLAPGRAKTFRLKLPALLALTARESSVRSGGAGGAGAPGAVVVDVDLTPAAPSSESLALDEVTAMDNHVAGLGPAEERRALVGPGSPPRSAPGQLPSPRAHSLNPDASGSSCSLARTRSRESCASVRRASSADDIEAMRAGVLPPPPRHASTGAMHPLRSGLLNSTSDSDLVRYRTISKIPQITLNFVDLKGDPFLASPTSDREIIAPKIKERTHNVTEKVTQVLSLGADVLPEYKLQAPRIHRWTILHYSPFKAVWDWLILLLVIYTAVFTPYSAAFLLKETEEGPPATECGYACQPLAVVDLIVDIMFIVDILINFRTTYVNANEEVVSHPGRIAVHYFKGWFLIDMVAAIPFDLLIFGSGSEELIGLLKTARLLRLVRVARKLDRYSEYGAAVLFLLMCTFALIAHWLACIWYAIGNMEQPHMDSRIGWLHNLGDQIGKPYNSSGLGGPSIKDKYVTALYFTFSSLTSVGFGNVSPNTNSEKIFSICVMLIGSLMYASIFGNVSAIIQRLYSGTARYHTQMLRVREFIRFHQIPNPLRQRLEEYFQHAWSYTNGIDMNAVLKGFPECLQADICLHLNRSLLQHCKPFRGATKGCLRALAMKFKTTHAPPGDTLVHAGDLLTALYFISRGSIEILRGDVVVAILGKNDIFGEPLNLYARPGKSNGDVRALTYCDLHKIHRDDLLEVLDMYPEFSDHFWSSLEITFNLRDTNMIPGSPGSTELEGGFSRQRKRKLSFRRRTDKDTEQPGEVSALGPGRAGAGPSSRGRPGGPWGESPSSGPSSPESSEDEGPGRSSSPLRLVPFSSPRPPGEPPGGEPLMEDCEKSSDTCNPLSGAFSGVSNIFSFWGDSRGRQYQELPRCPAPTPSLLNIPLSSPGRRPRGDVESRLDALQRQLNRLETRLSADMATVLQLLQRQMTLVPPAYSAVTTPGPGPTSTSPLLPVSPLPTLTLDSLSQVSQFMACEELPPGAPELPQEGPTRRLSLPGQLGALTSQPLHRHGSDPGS
Sequence of C-C chemokine receptor type 2 (P41597 whole entry): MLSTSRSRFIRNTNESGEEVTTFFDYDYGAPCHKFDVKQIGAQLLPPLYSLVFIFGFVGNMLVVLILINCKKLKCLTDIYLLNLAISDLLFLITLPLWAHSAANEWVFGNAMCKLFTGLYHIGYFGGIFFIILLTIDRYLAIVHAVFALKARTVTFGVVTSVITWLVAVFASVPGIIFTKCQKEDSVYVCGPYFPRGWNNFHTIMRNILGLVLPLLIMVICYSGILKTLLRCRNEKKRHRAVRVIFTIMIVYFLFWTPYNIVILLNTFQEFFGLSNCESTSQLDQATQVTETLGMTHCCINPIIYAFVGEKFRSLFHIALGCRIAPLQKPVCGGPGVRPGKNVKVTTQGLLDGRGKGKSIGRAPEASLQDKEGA
Sequence of Cytochrome P450 2C9 (P11712 whole entry): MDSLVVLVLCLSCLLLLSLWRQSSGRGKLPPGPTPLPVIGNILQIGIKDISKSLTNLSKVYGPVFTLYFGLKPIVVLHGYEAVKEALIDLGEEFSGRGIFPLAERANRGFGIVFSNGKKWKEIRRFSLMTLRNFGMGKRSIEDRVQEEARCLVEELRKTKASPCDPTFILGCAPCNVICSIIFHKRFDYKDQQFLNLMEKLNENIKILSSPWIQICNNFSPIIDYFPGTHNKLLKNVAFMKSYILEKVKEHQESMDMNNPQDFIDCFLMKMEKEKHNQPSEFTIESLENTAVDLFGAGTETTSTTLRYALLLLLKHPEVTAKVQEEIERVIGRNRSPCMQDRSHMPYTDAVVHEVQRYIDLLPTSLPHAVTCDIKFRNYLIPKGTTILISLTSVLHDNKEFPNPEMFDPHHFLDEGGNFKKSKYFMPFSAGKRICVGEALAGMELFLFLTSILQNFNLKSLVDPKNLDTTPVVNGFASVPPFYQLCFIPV
Sequence of Cytochrome P450 3A4 (P08684 whole entry): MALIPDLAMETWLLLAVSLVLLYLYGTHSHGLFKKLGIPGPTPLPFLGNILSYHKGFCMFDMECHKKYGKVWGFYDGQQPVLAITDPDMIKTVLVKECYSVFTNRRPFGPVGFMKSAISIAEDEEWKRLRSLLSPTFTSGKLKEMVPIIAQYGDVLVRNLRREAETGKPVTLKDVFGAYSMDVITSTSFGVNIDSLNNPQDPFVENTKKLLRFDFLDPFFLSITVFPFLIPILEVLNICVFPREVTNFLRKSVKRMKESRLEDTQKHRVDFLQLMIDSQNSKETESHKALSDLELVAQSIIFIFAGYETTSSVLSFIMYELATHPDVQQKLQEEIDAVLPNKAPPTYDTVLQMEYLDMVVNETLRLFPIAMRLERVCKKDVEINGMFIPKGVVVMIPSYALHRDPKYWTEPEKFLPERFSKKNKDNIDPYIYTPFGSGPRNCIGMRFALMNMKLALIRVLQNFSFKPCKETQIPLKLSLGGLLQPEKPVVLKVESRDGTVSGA
Sequence of Cytochrome P450 2D6 (P10635 whole entry): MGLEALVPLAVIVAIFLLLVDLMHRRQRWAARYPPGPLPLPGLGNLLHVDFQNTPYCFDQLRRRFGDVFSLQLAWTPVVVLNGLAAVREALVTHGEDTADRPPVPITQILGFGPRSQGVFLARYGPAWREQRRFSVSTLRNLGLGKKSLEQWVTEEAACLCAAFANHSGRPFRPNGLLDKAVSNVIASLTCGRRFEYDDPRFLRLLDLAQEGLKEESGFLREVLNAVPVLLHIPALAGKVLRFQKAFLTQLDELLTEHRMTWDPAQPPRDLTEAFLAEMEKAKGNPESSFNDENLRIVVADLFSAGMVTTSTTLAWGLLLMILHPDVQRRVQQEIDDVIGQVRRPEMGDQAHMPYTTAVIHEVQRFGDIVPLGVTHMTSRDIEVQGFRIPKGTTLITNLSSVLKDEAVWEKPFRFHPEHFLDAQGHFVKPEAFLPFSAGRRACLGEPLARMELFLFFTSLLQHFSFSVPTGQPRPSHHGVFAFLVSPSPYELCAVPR
Sequence of Cytochrome P450 2C19 (P33261 whole entry): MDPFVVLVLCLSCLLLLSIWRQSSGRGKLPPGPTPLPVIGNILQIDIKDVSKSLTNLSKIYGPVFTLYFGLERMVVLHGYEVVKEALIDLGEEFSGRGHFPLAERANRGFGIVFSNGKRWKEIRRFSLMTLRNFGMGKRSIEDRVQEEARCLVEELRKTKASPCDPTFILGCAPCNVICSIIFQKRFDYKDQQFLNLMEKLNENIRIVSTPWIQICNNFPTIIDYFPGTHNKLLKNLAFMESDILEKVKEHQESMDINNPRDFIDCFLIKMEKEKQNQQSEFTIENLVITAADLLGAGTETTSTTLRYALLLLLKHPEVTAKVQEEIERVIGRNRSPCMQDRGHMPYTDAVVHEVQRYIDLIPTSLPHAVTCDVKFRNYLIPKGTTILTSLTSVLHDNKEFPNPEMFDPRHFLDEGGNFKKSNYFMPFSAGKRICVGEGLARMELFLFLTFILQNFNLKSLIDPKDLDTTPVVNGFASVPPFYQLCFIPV

Compound | IC50 [2] [µM] | IC50 [1] [µM] | further results
COC1COCCC1N[C@@H]1C[C@H]2C[C@@H](Cl)C[C@@]2(C(=O)N2CCc3ncc(C(F)(F)F)cc3C2)C1 (mixture of isomers) | 0.045 | > 50 | 
COC1COCCC1N[C@@H]1C[C@H]2CCC[C@@]2(C(=O)N2CCc3ncccc3C2)C1 (mixture of isomers) | > 25 |  | 
COC1COCCC1N[C@@H]1C[C@H]2CCC[C@@]2(C(=O)N2CCc3ccc(C#N)cc3C2)C1 (mixture of isomers) | 1.8 |  | 
CO[C@@H]1COCC[C@@H]1N[C@@H]1C[C@H]2CCC[C@@]2(C(=O)N2CCc3ncc(C(F)(F)F)cc3C2)C1 |  |  | inhibition in vivo at 1 mg/kg [3]: 100%; IC50 [4]: > 10 µM; AUC [5]: 12100 ng·h/mL; IC50 [6]: > 10 µM; IC50 [7]: > 10 µM; IC50 [8]: > 10 µM; Vd [9]: 2.3 L/kg; inhibition in vivo at 3 mg/kg [10]: 100%; clearance [11]: 15.2 mL/min/kg; inhibition in vivo at 0.3 mg/kg [12]: 89%; inhibition in vivo at 10 mg/kg [13]: 101%; ED50 [14]: 0.1 mg/kg; bioavailability [15]: 100%; IC50 [16]: 7.5 µM; half-life [17]: 3.4 h
COC1COCCC1N[C@@H]1C[C@H]2C[C@H](N(C)C)C[C@@]2(C(=O)N2CCc3ncc(C(F)(F)F)cc3C2)C1 (mixture of isomers) | 8.09 |  | 
COC1COCCC1N[C@@H]1C[C@H]2C[C@H](Cl)C[C@@]2(C(=O)N2CCc3ncc(C(F)(F)F)cc3C2)C1 (mixture of isomers) | 0.02 | > 50 | 
COC1COCCC1N[C@@H]1C[C@H]2CCC[C@@]2(C(=O)N2CCc3ccc(Br)cc3C2)C1 (mixture of isomers) | 0.29 | 20.3 | 
COC1COCCC1N[C@@H]1C[C@H]2C[C@@H](C(F)(F)F)C[C@@]2(C(=O)N2CCc3ncc(C(F)(F)F)cc3C2)C1 (mixture of isomers) | 0.263 |  | 
COC1COCCC1N[C@@H]1C[C@H]2C[C@@H](N(C)C)C[C@@]2(C(=O)N2CCc3ncc(C(F)(F)F)cc3C2)C1 (stereo not given in full) | 0.247 |  | 
COC1COCCC1N[C@@H]1C[C@H]2C[C@H](C(N)=O)C[C@@]2(C(=O)N2CCc3ncc(C(F)(F)F)cc3C2)C1 (mixture of isomers) | 0.088 |  | 
COC1COCCC1N[C@@H]1C[C@H]2CCC[C@@]2(C(=O)N2CCc3ncc(Cl)cc3C2)C1 (mixture of isomers) | 1.1 |  | 
COC1COCCC1N[C@@H]1C[C@H]2CCC[C@@]2(C(=O)N2CCc3ccc(Cl)cc3C2)C1 (mixture of isomers) | 0.4 | 42.4 | 
O=C(N1CCc2ncc(C(F)(F)F)cc2C1)[C@@]12CCCC[C@@H]1C[C@@H](NC1CCOCC1)C2 | 7.93 | 38.9 | 
COC1COCCC1N[C@@H]1C[C@H]2CCC[C@@]2(C(=O)N2CCc3ccc(OC(F)(F)F)cc3C2)C1 (mixture of isomers) | 0.016 |  | 
COC1COCCC1N[C@@H]1C[C@H]2CCCC[C@@]2(C(=O)N2CCc3ncc(C(F)(F)F)cc3C2)C1 (mixture of isomers) | 1.07 |  | 
COc1cnc2c(c1)CN(C(=O)[C@@]13CCC[C@@H]1C[C@@H](NC1CCOCC1OC)C3)CC2 (mixture of isomers) | > 25 |  | 
CCC(CC)N[C@@H]1C[C@H]2CCC[C@@]2(C(=O)N2CCc3ncc(C(F)(F)F)cc3C2)C1 | 3.3 | > 50 | 

Further lines, with some results ahead:

IC50 [2] [µM] | Compound | IC50 [1] [µM] | further results
0.21 | COC1COCCC1N[C@@H]1C[C@H]2C[C@H](OC)C[C@@]2(C(=O)N2CCc3ncc(C(F)(F)F)cc3C2)C1 (mixture of isomers) | > 50 | 
0.059 | COC1COCCC1N[C@@H]1C[C@H]2C[C@H](O)C[C@@]2(C(=O)N2CCc3ncc(C(F)(F)F)cc3C2)C1 (mixture of isomers) | > 50 | 
0.023 | COC1COCCC1N[C@@H]1C[C@H]2C[C@H](F)C[C@@]2(C(=O)N2CCc3ncc(C(F)(F)F)cc3C2)C1 (mixture of isomers) |  | 
0.15 | COC1COCCC1N[C@@H]1C[C@H]2C[C@@H](F)C[C@@]2(C(=O)N2CCc3ncc(C(F)(F)F)cc3C2)C1 (mixture of isomers) |  | 
3.56 | O=C(N1CCc2ncc(C(F)(F)F)cc2C1)[C@@]12CCC[C@@H]1C[C@@H](NC1CCS(=O)(=O)CC1)C2 |  | 
0.699 | O=C(N1CCc2ncc(C(F)(F)F)cc2C1)[C@@]12CCC[C@@H]1C[C@@H](NC1CCCCCC1)C2 |  | 
0.2 | COC1COCCC1N[C@@H]1C[C@H]2C[C@@H](OC)C[C@@]2(C(=O)N2CCc3ncc(C(F)(F)F)cc3C2)C1 (mixture of isomers) | > 50 | 
0.2 | COC1COCCC1N[C@@H]1C[C@H]2CCC[C@@]2(C(=O)N2CCc3ncc(Br)cc3C2)C1 (mixture of isomers) |  | 
0.13 | COC1COCCC1N[C@@H]1C[C@H]2C[C@@H](C(N)=O)C[C@@]2(C(=O)N2CCc3ncc(C(F)(F)F)cc3C2)C1 (mixture of isomers) |  | 
1.26 | COC1COCCC1N[C@@H]1C[C@H]2C[C@H](C(F)(F)F)C[C@@]2(C(=O)N2CCc3ncc(C(F)(F)F)cc3C2)C1 (mixture of isomers) |  | 
> 25 | O=C(N[C@@H]1C[C@H]2CCC[C@@]2(C(=O)N2CCc3ncc(C(F)(F)F)cc3C2)C1)C1CCOCC1 | > 50 | 
0.095 | COC1COCCC1N[C@@H]1C[C@H]2CC(F)(F)C[C@@]2(C(=O)N2CCc3ncc(C(F)(F)F)cc3C2)C1 (mixture of isomers) | > 50 | 
0.058 | COC1COCCC1N[C@@H]1C[C@H]2C[C@@H](O)C[C@@]2(C(=O)N2CCc3ncc(C(F)(F)F)cc3C2)C1 (mixture of isomers) | > 50 | 
1.5 | COC1COCCC1N[C@@H]1C[C@H]2CCC[C@@]2(C(=O)N2CCc3ncc([N+](=O)[O-])cc3C2)C1 (mixture of isomers) |  | 
> 25 | O=C(N1CCc2ncc(C(F)(F)F)cc2C1)[C@@]12CCC[C@@H]1C[C@@H](NCC1CCOCC1)C2 | 47 | 
0.125 | O=C(N1CCc2ncc(C(F)(F)F)cc2C1)[C@@]12CCC[C@@H]1C[C@@H](NC1CCOCC1)C2 | 25.7 | 
4.4 | COC1COCCC1N[C@@H]1C[C@H]2CCC[C@@]2(C(=O)N2CCc3ccc(F)cc3C2)C1 (mixture of isomers) |  | 
5.6 | COC1COCCC1N[C@@H]1C[C@H]2CCC[C@@]2(C(=O)N2CCc3ncc(OC(C)C)cc3C2)C1 (mixture of isomers) |  | 
0.034 | COC1COCCC1N[C@@H]1C[C@H]2CCC[C@@]2(C(=O)N2CCc3ccc(C(F)(F)F)cc3C2)C1 (mixture of isomers) | 27.6 | 
1.53 | O=C(N1CCc2ncc(C(F)(F)F)cc2C1)[C@@]12CCC[C@@H]1C[C@@H](NC1CCCCC1)C2 |  | 
2.33 | O=C(N1CCc2ncc(C(F)(F)F)cc2C1)[C@@]12CCC[C@@H]1C[C@@H](NC1CCCC1)C2 | 33.5 | 
0.874 | O=C(N1CCc2ncc(C(F)(F)F)cc2C1)[C@@]12CCC[C@@H]1C[C@@H](NC1CCSCC1)C2 | 23.1 | 
